What was measured:
Format in all cases: functional
[1] = Anticancer activity against human Hs 578T cells; conditions: read-out: LC50 (the source's name)
Summary of the method: (§1)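 NCI 60-cell human tumour panel (leukemia, lung, colon, CNS, melanoma, ovarian, renal, prostate, breast). A first-stage single-dose screen at 10 µM was run. Compounds giving over 60% growth inhibition in at least eight lines went on to a five-dose response. Effect was plotted against log10 molar concentration per line. GI50 is the concentration giving 50% reduction in net protein increase versus control cells. LC50 is the concentration lethal to 50% of cells.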

LOX IMVI = test: Anticancer activity against human LOXIMVI cells; summary of the method: as §1
MDA-MB-231 = test: Anticancer activity against human MDA-MB-231 cells; summary of the method: as §1
MDA-MB-435 = test: Anticancer activity against human MDA-MB-435 cells; summary of the method: as §1
HCT-15 = test: Anticancer activity against human HCT15 cells; summary of the method: as §1
IGROV-1 = test: Anticancer activity against human IGROV1 cells; summary of the method: as §1
K562 = test: Anticancer activity against human K562 cells; summary of the method: as §1
Malme-3M = test: Anticancer activity against human MALME-3M cells; summary of the method: as §1
HT-29 = test: Anticancer activity against human HT-29 cells; summary of the method: as §1
T47D = test: Anticancer activity against human T47D cells
Summary of the method: (§2)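 NCI 60-cell-line panel. A single-dose (10 µM) prescreen was run first. Compounds giving over 60% growth inhibition in at least eight lines then went to five-dose response studies. Dose-response curves of effect versus log10 concentration. GI50 is the molar concentration giving a 50% reduction in net protein increase versus control cells. LC50 is the concentration lethal to 50% of cells.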

HOP-62 = test: Anticancer activity against human HOP62 cells; summary of the method: as §1
NCI-H23 = test: Anticancer activity against human NCI-H23 cells; summary of the method: as §1
KM12 = test: Anticancer activity against human KM12 cells; summary of the method: as §1
MOLT-4 = test: Anticancer activity against human MOLT4 cells; summary of the method: as §1
SK-OV-3 = test: Anticancer activity against human SKOV3 cells; summary of the method: as §1
SNB-75 = test: Anticancer activity against human SNB75 cells; summary of the method: as §2
A549 = test: Anticancer activity against human A549 cells; summary of the method: as §1
NCI-H522 = test: Anticancer activity against human NCI-H522 cells; summary of the method: as §1
HL-60(TB) = test: Anticancer activity against human HL-60(TB) cells; summary of the method: as §1
DU-145 = test: Anticancer activity against human DU145 cells; summary of the method: as §1
SK-MEL-2 = test: Anticancer activity against human SK-MEL-2 cells; summary of the method: as §1
HCT-116 = test: Anticancer activity against human HCT116 cells; summary of the method: as §1
RXF 393 = test: Anticancer activity against human RXF393 cells; summary of the method: as §1
786-0 = test: Anticancer activity against human 786-0 cells; summary of the method: as §1
MCF7 = test: Anticancer activity against human MCF7 cells; summary of the method: as §1
OVCAR-5 = test: Anticancer activity against human OVCAR5 cells; summary of the method: as §1
OVCAR-4 = test: Anticancer activity against human OVCAR4 cells; summary of the method: as §1
SN12C = test: Anticancer activity against human SN12C cells; summary of the method: as §1
U-251 = test: Anticancer activity against human U251 cells; summary of the method: as §2
SNB-19 = test: Anticancer activity against human SNB19 cells; summary of the method: as §1
[2] = read-out: LC50 (the source's name)

N=C1NC(=O)/C(=C/c2cn(Cc3ccc(F)cc3)c3ccc(Cl)cc23)S1
CC50 [1]: > 100 µM | GI50 (LOX IMVI): 2.32 µM | CC50 (LOX IMVI; [2]): > 100 µM | GI50 (MDA-MB-231): 6.45 µM | CC50 (MDA-MB-231; [2]): > 100 µM | GI50 (MDA-MB-435): 32.4 µM | CC50 (MDA-MB-435; [2]): > 100 µM | GI50 (HCT-15): > 100 µM | CC50 (HCT-15; [2]): > 100 µM | GI50 (IGROV-1): 3.02 µM | CC50 (IGROV-1; [2]): > 100 µM | GI50 (K562): 77.6 µM | CC50 (K562; [2]): > 100 µM | GI50 (Malme-3M): 23.5 µM | CC50 (Malme-3M; [2]): > 100 µM | GI50 (HT-29): 20.8 µM | CC50 (HT-29; [2]): > 100 µM | GI50 (T47D): > 100 µM | CC50 (T47D; [2]): > 100 µM | GI50 (HOP-62): > 100 µM | CC50 (HOP-62; [2]): > 100 µM | GI50 (NCI-H23): 60.1 µM | CC50 (NCI-H23; [2]): > 100 µM | GI50 (KM12): 7.49 µM | CC50 (KM12; [2]): > 100 µM | GI50 (MOLT-4): > 100 µM | CC50 (MOLT-4; [2]): > 100 µM | GI50 (SK-OV-3): > 100 µM | CC50 (SK-OV-3; [2]): > 100 µM | GI50 (SNB-75): 2.47 µM | CC50 (SNB-75; [2]): > 100 µM | GI50 (A549): 0.77 µM | CC50 (A549; [2]): > 100 µM | GI50 (NCI-H522): 11 µM | CC50 (NCI-H522; [2]): > 100 µM | GI50 (HL-60(TB)): > 100 µM | CC50 (HL-60(TB); [2]): > 100 µM | GI50 (DU-145): 5.24 µM | CC50 (DU-145; [2]): > 100 µM | GI50 (SK-MEL-2): > 100 µM | CC50 (SK-MEL-2; [2]): > 100 µM | GI50 (HCT-116): 5.41 µM | CC50 (HCT-116; [2]): > 100 µM | GI50 (RXF 393): 1.62 µM | CC50 (RXF 393; [2]): > 100 µM | GI50 (786-0): 37.4 µM | CC50 (786-0; [2]): > 100 µM | GI50 (MCF7): > 100 µM | CC50 (MCF7; [2]): > 100 µM | GI50 (OVCAR-5): > 100 µM | CC50 (OVCAR-5; [2]): > 100 µM | GI50 (OVCAR-4): 2.49 µM | CC50 (OVCAR-4; [2]): > 100 µM | GI50 (SN12C): > 100 µM | CC50 (SN12C; [2]): > 100 µM | GI50 (U-251): 2.94 µM | CC50 (U-251; [2]): > 100 µM | GI50 (SNB-19): > 100 µM | CC50 (SNB-19; [2]): > 100 µM

Reference: ChEMBL document CHEMBL1681666, “Synthesis and in vitro screening of novel N-benzyl aplysinopsin analogs as potential anticancer agents” (2011)
